These results are taken from ChEMBL document CHEMBL4765345, “Design, synthesis, and biological evaluation of dual targeting inhibitors of histone deacetylase 6/8 and bromodomain BRPF1” (Eur J Med Chem, 2020).

Molecules are shown by their SMILES.

This assay concerns HL-60. Briefly: Antiproliferative activity against human HL60 assessed as reduction in cell growth at 4 uM by CellTiter-non radioactive cell proliferation assay. In kind it is functional. An outline of the steps:
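HL60 cells plated at 5000 per well and given inhibitor or DMSO vehicle immediately. Compounds diluted from 200x DMSO stocks; three replicates per concentration. Growth read by CellTiter 96 Aqueous (MTS) assay. GI50 is the concentration cutting metabolically active cells by 50% versus DMSO control, taken from absorbance against log concentration.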

For `COc1ccc(C(=O)NO)cc1S(=O)(=O)Nc1ccc2c(c1)cc(C)c(=O)n2C`, the inhibition at 4 µM was 25%.
